Article PMC2908238 (Journal of neurochemistry, 2010)

Assays:
[1] = Electron microscopy, morphology of assemblies; format: physicochemical; details: EM, 10 µM peptide, pH 7.4, 25°C, agitation 200 rpm; for Morphology after 72 h of incubation: 72 h (Aβ40 analogues)
How it was run: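 Peptide from HFIP films, dissolved in 60 mM NaOH, diluted with water, sonicated 1 min, adjusted to 10 µM in 20 mM sodium phosphate pH 7.4; incubated 25°C with 200 rpm orbital shaking. Aliquots adsorbed 20 min on glow-discharged carbon-coated Formvar grids, wicked, fixed 2.5% glutaraldehyde 4 min, stained 1% uranyl acetate 3 min, air-dried; transmission EM.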

Dynamic light scattering = format: physicochemical; details: 10 µM peptide, pH 7.4, filtered 20 nm, quiescent incubation
How it was run: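 HFIP-treated peptide films dissolved in 60 mM NaOH, diluted with water, sonicated 1 min, then brought to 10 µM in 20 mM sodium phosphate, pH 7.4. Passed through 20-nm filter before first reading; kept at room temperature, no agitation, up to 14 days. 633-nm He-Ne laser, 90° scattering, multitau correlator; size distribution from regularization deconvolution. Representative of two independent experiments.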

[2] = 5 µM, 37°C, without agitation, ref Ciccotosto et al. 2004; cited from earlier work

Substance: [Val^35]Aβ40: Aβ40 analogue with Met^35 substituted by Val
- Morphology after 72 h of incubation [1]: mixture of oligomers and fibrils

Substance: Aβ40: wild-type amyloid β-protein, 40-residue alloform, synthesized by Fmoc chemistry
- Morphology after 72 h of incubation [1]: did not change

Substance: Aβ42: wild-type amyloid β-protein, 42-residue alloform, synthesized by Fmoc chemistry
- DLS intensity spikes (fibril formation) after 7 days (Dynamic light scattering; 7 days): no intensity spikes
- Hydrodynamic radius (RH) of particles after 7 days (Dynamic light scattering; DLS, 7 days): the same distribution
- Hydrodynamic radius (RH) of particles after 14 days (Dynamic light scattering; DLS, 14 days): 100–200 nm
- Morphology after 24 h of incubation ([1]; 24 h (Aβ42 analogues)): abundant fibrils
- Morphology initially and after 72 h of incubation [2]: non-fibrillar morphology
